What was measured:
[1] = target: T1, Sodium- and chloride-dependent GABA transporter 1 (Mus musculus, UniProt P31648); test: Inhibition of mouse GAT1 expressed in HEK293 cells assessed as reduction in [3H]GABA uptake preincubated for 25 mins followed by [3H]GABA addition measured after 4 mins by liquid scintillation counting analysis; format: cell-based
How it was run: (§1)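 HEK293 cells stably expressing the mouse GAT subtype (about 200000 cells) preincubated with compound for 25 min at 25 °C in the dark with shaking. Then 8 nM [3H]GABA plus 32 nM unlabeled GABA (final) added for 4 min. Stopped by filtration; filter radioactivity by scintillation counting. Photoisomerized 10 mM DMSO-d6 stocks (photostationary state, Z/E ratio by 1H NMR) diluted protected from light; non-irradiated stock tested in parallel.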

[2] = target: T1, Sodium- and chloride-dependent GABA transporter 1; test: (§2) Inhibition of mouse GAT1 expressed in HEK293 cells assessed as reduction in [3H]GABA uptake preincubated cells with photoirradiated compound for 25 mins followed by [3H]GABA addition measured after 4 mins by liquid scintillation counting method; format: cell-based; how it was run: as §1
[3] = Half life of thermal relaxation of compound in pH 7.4 DMSO-d6/phosphate-buffer using photoirradiated compound at 20 uM incubated in dark by UV/vis-spectroscopy; format: physicochemical; conditions: pH 7.4, 20 µM
[4] = test system: betaine/GABA transporter BGT1, Slc6a12 (Mus musculus); test: Inhibition of mouse GAT2 expressed in HEK293 cells assessed as reduction in [3H]GABA uptake by measuring remaining [3H]GABA uptake levels preincubated cells with photoirradiated compound at 100 uM for 25 mins followed by [3H]GABA addition measured after 4 mins by liquid scintillation counting …
[5] = test system: GABA transporter 2, Slc6a13 (Mus musculus); test: Inhibition of mouse GAT3 expressed in HEK293 cells assessed as reduction in [3H]GABA uptake by measuring remaining [3H]GABA uptake levels preincubated cells with photoirradiated compound at 100 uM for 25 mins followed by [3H]GABA addition measured after 4 mins by liquid scintillation counting …
[6] = target: Sodium- and chloride-dependent GABA transporter 1 (Mus musculus) (UniProt P31648); test: (§3) Inhibition of GAT1 in C57BL/6N mouse dentate gyrus granule cells assessed as induction of tonic GABAA receptor-mediated current response by measuring shift in holding current amplitude using UV-activated compound at 10 uM by Whole cell voltage-clamp method
How it was run: (§4)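 Acute 350 μm coronal dorsal hippocampal slices from mice, recovered 30 min at 34 °C then ≥30 min at room temperature in carbogenated saline (pH 7.4). Superfused at room temperature with NBQX 5 μM, APV 50 μM, CGP 55845 5 μM. Granule cell whole-cell voltage clamp at −70 mV. Compound bath-applied; activated form made by 340 nm UV for 10 min on 10 mM stock just before addition; bicuculline methiodide 20 μM.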

[7] = target: Sodium- and chloride-dependent GABA transporter 1 (Mus musculus) (UniProt P31648); test: as §3, with “uM in presence of GABAA receptor blocker bicuculline methiodide” for “uM”; how it was run: as §4
[8] = target: T2, GABA transporter 4 (Mus musculus) (UniProt P31650); test: as §2, with “GAT4” for “GAT1”, “uptake by measuring remaining [3H]GABA uptake levels” for “uptake”, “compound at 100 uM” for “compound”, “method relative to control” for “method”; format: cell-based
T2 sequence (whole entry): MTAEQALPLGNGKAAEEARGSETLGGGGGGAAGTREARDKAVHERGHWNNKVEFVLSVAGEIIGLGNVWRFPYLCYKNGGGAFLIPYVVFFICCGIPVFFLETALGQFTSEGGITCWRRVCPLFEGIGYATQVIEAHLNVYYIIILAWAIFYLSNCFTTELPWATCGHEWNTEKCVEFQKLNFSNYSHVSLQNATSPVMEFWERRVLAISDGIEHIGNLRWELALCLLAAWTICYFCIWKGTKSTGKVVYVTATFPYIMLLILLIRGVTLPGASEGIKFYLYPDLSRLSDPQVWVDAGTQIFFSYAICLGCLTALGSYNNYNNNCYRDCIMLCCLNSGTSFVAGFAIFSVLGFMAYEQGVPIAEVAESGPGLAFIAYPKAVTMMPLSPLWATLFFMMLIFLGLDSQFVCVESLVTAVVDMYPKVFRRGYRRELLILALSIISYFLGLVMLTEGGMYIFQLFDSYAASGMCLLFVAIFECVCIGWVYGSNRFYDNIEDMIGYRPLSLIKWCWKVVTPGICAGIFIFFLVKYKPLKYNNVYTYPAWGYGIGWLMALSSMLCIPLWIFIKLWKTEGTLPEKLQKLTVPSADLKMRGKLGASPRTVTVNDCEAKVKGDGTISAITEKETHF

[9] = target: T1, Sodium- and chloride-dependent GABA transporter 1; test: Inhibition of mouse GAT1 assessed as reduction in GABA uptake
[10] = target: T1, Sodium- and chloride-dependent GABA transporter 1; test: Inhibition of mouse GAT1 assessed as reduction in GABA uptake using photoirradiated compound
How it was run: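 A 10 mM DMSO-d6 stock was irradiated to its photostationary state: 350 nm Rayonet for diphenyldiazenes, 375 nm LED for naphthylphenyldiazenes. (Z)/(E) ratio was checked by 1H NMR, and dilutions were made protected from light. mGAT1-HEK293 cells were preincubated 25 min at 25 °C in the dark, then given 4 min uptake of 8 nM [3H]GABA plus 32 nM GABA. Filtration and scintillation counting gave pIC50.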

[11] = Half life of thermal relaxation of compound in pH 7.4 DMSO-d6/phosphate-buffer using photoirradiated compound at 10 uM incubated in dark by UV/vis-spectroscopy; format: physicochemical; conditions: pH 7.4, 10 µM
GABA transporter 4 = target: T3, GABA transporter 4 (Mus musculus, UniProt P31650); test: Inhibition of mouse GAT4 expressed in HEK293 cells assessed as reduction in [3H]GABA uptake preincubated for 25 mins followed by [3H]GABA addition measured after 4 mins by liquid scintillation counting analysis; format: cell-based; how it was run: as §1
T3 sequence (P31650 whole entry): T2 sequence (whole entry)

[12] = Half life of thermal relaxation of compound in pH 7.4 DMSO-d6/phosphate-buffer using photoirradiated compound at 50 uM incubated in dark by UV/vis-spectroscopy; format: physicochemical; conditions: pH 7.4, 50 µM
[13] = Half life of thermal relaxation of compound in pH 7.4 DMSO-d6/phosphate-buffer using photoirradiated compound at 25 uM incubated in dark by UV/vis-spectroscopy; format: physicochemical; conditions: pH 7.4, 25 µM
[14] = target: T1, Sodium- and chloride-dependent GABA transporter 1; test: Inhibition of mouse GAT1 expressed in HEK293 cells assessed as reduction in [3H]GABA uptake; format: cell-based
[15] = target: Sodium- and chloride-dependent GABA transporter 1 (Mus musculus) (UniProt P31648); test: Inhibition of GAT1 in C57BL/6N mouse dentate gyrus granule cells assessed as induction of tonic GABAA receptor-mediated current response by measuring shift in holding current amplitude at 10 uM by Whole cell voltage-clamp method; how it was run: as §4
[16] = Half life of thermal relaxation of compound in DMSO-d6 using photoirradiated compound by 1H NMR method; format: physicochemical
How it was run: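 Irradiated to photostationary state as 10 mM stock in DMSO-d6 (1 mL, within 10 min); 1H NMR spectra recorded starting immediately after irradiation. Z/E fraction α from spectra plotted against time, fit to a single exponential to give half-life; 25 °C.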

Row | SMILES | IC50 [1] [µM] | IC50 [2] [µM] | other results
1 | O=C(O)C1CCCN(CC/C=C/c2cccc(/N=N/c3ccccc3)c2)C1 (stereo unspecified) | 38 | – | –
2 | O=C(O)C1CCCN(CCCC=Cc2cccc(N=Nc3cccc4ccccc34)c2)C1 (mixture of isomers) | – | 10 | t1/2 [3]: 11 h
3 | O=C(O)[C@@H]1CCCN(CCC#Cc2cccc(N=Nc3cccc4ccccc34)c2)C1 (mixture of isomers) | – | 1 | –
4 | O=C(O)[C@@H]1CCCN(CCOCCc2cccc(N=Nc3cccc4ccccc34)c2)C1 (mixture of isomers) | – | – | IC50 [9]: 0.407 µM; IC50 [10]: 1.66 µM
5 | O=C(O)C1CCCN(CC/C=C/c2cccc(/N=N/c3cccc4ccccc34)c2)C1 (stereo unspecified) | 12.3 | – | –
6 | O=C(O)C1CCCN(CCCC=Cc2ccc(N=Nc3cccc4ccccc34)cc2)C1 (mixture of isomers) | – | 6.17 | t1/2 [11]: 1.5 h
7 | O=C(O)C1CCCN(CC/C=C/c2ccc(/N=N/c3ccccc3)cc2)C1 (stereo unspecified) | 10 | – | –
8 | O=C(O)C1CCCN(CCC#Cc2ccc(N=Nc3cccc4ccccc34)cc2)C1 (mixture of isomers) | – | 0.229 | t1/2 [11]: 3.4 h
9 | O=C(O)C1CCCN(CCC#Cc2ccc(/N=N/c3cccc4ccccc34)cc2)C1 (stereo unspecified) | 0.126 | – | –
10 | O=C(O)C1CCCN(CCC=Cc2ccc(N=Nc3ccccc3)cc2)C1 (mixture of isomers) | – | 37.2 | t1/2 [12]: 26.4 h
11 | O=C(O)C1CCCN(CCC=Cc2cccc(N=Nc3ccccc3)c2)C1 (mixture of isomers) | – | 4.79 | t1/2 [13]: 312 h
12 | O=C(O)[C@@H]1CCCN(CCC#Cc2ccc(N=Nc3cccc4ccccc34)cc2)C1 (mixture of isomers) | – | 0.182 | –
13 | O=C(O)C1CCCN(CC/C=C/c2ccccc2-c2ccccc2)C1 (stereo unspecified) | – | – | IC50 [14]: 0.162 µM
14 | O=C(O)[C@@H]1CCCN(CCC#Cc2ccc(/N=N/c3cccc4ccccc34)cc2)C1 | 0.0977 | – | IC50 (GABA transporter 4): 10 to 100 µM
15 | O=C(O)C1CCCN(CCCC#Cc2ccc(N=Nc3cccc4ccccc34)cc2)C1 (mixture of isomers) | – | 4.9 | t1/2 [11]: 4.3 h
16 | O=C(O)C1CCCN(CCC/C=C/c2ccc(/N=N/c3cccc4ccccc34)cc2)C1 (stereo unspecified) | 6.46 | – | –
17 | O=C(O)C1CCCN(CCC=Cc2cccc(N=Nc3cccc4ccccc34)c2)C1 (mixture of isomers) | – | 5.89 | t1/2 [3]: 22 h
18 | O=C(O)C1CCCN(CCC/C=C/c2ccc(/N=N/c3ccccc3)cc2)C1 (stereo unspecified) | 5.75 | – | –
19 | O=C(O)C1CCCN(CC/C=C/c2ccc(/N=N/c3cccc4ccccc34)cc2)C1 (stereo unspecified) | 8.71 | – | –
20 | O=C(O)C1CCCN(CCC#Cc2ccccc2-c2ccccc2)C1 (stereo unspecified) | – | – | IC50 [14]: 0.1 µM
21 | O=C(O)C1CCCN(CCC=Cc2ccc(N=Nc3cccc4ccccc34)cc2)C1 (mixture of isomers) | – | 7.41 | t1/2 [11]: 1.2 h
22 | O=C(O)C1CCCN(CCCC#Cc2ccc(/N=N/c3cccc4ccccc34)cc2)C1 (stereo unspecified) | 3.02 | – | –
23 | O=C(O)C1CCCN(CCC/C=C/c2cccc(/N=N/c3cccc4ccccc34)c2)C1 (stereo unspecified) | 19.5 | – | –
24 | O=C(O)C1CCCN(CCCC=Cc2ccc(N=Nc3ccccc3)cc2)C1 (mixture of isomers) | – | 23.4 | t1/2 [12]: 45.6 h

Second part, led by results:

Row | IC50 [1] [µM] | IC50 [2] [µM] | SMILES | other results
25 | 14.5 | – | O=C(O)C1CCCN(CCCC#Cc2cccc(/N=N/c3ccccc3)c2)C1 (stereo unspecified) | –
26 | 7.59 | – | O=C(O)C1CCCN(CCCC#Cc2ccc(/N=N/c3ccccc3)cc2)C1 (stereo unspecified) | –
27 | – | 0.417 | O=C(O)[C@@H]1CCCN(CCC#Cc2cccc(N=Nc3ccccc3)c2)C1 (mixture of isomers) | Activity [4]: 76%; Activity [5]: 60%; Activity [6]: -25.3 pA; Activity [7]: -1.84 pA; Activity [8]: 57%
28 | 32.4 | – | O=C(O)C1CCCN(CCC#Cc2cccc(/N=N/c3ccccc3)c2)C1 (stereo unspecified) | –
29 | 4.27 | – | O=C(O)[C@@H]1CCCN(CCC#Cc2cccc(/N=N/c3cccc4ccccc34)c2)C1 | IC50 (GABA transporter 4): 10 to 100 µM
30 | – | 25.7 | O=C(O)C1CCCN(CCCC#Cc2ccc(N=Nc3ccccc3)cc2)C1 (mixture of isomers) | t1/2 [13]: 163 h
31 | – | 1.45 | O=C(O)[C@@H]1CCCN(CCC#Cc2ccc(N=Nc3ccccc3)cc2)C1 (mixture of isomers) | –
32 | 22.4 | – | O=C(O)[C@@H]1CCCN(CCC#Cc2cccc(/N=N/c3ccccc3)c2)C1 | Activity [15]: -0.22 pA; IC50 (GABA transporter 4): 10 to 100 µM
33 | – | 2.57 | O=C(O)C1CCCN(CCC#Cc2ccc(N=Nc3ccccc3)cc2)C1 (mixture of isomers) | t1/2 [13]: 115 h
34 | – | 0.891 | O=C(O)C1CCCN(CCC#Cc2cccc(N=Nc3ccccc3)c2)C1 (mixture of isomers) | t1/2 [16]: 360 h; t1/2 [12]: 528 h
35 | – | 4.07 | O=C(O)C1CCCN(CCCC#Cc2cccc(N=Nc3ccccc3)c2)C1 (mixture of isomers) | t1/2 [3]: 360 h
36 | 0.646 | – | O=C(O)C1CCCN(CCC#Cc2ccc(/N=N/c3ccccc3)cc2)C1 (stereo unspecified) | –
37 | 38 | – | O=C(O)C1CCCN(CCC/C=C/c2cccc(/N=N/c3ccccc3)c2)C1 (stereo unspecified) | –
38 | 6.46 | – | O=C(O)C1CCCN(CCC#Cc2cccc(/N=N/c3cccc4ccccc34)c2)C1 (stereo unspecified) | –
39 | 0.417 | – | O=C(O)[C@@H]1CCCN(CCC#Cc2ccc(/N=N/c3ccccc3)cc2)C1 | IC50 (GABA transporter 4): 10 to 100 µM
40 | – | 13.8 | O=C(O)C1CCCN(CCCC#Cc2cccc(N=Nc3cccc4ccccc34)c2)C1 (mixture of isomers) | t1/2 [3]: 43.2 h
41 | – | 25.1 | O=C(O)C1CCCN(CCCC=Cc2cccc(N=Nc3ccccc3)c2)C1 (mixture of isomers) | t1/2 [3]: 288 h
42 | – | 1.95 | O=C(O)C1CCCN(CCC#Cc2cccc(N=Nc3cccc4ccccc34)c2)C1 (mixture of isomers) | t1/2 [3]: 18 h
43 | 12.3 | – | O=C(O)C1CCCN(CCCC#Cc2cccc(/N=N/c3cccc4ccccc34)c2)C1 (stereo unspecified) | –

Reference: ChEMBL document CHEMBL4130630 (J Med Chem, 2018)
